Measured values published in ChEMBL document CHEMBL4321816, “Identification of 2,6-Disubstituted 3H-Imidazo[4,5-b]pyridines as Therapeutic Agents for Dysferlinopathies through Phenotypic Screening on Patient-Derived Induced Pluripotent Stem Cells” (J Med Chem, 2019).
Values after ≈ are worked out from the molar mass of the structure shown. Active and inactive are the calls of the source. No cut-off for these calls is given here.

Columns and labels:
[1] = (§1) Anti-dysferlinopathy activity in human dermal myocytes derived from dysferlinopathy patient dermal fibroblast iPSC harboring dysferlin c.2997 G > T (p. W999C)/c.1958G deletion mutant assessed as increase in dysferlin expression incubated for 24 hrs by immunostaining assay; format: functional
Method in brief: (§2)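 iPSCs from a dysferlinopathy patient's dermal fibroblasts carrying a stably transfected Tet-MyoD1 vector. Differentiated to myocytes by doxycycline (1 µg/mL) MyoD induction, then treated on day 7 for 24 h at 0.003–10 µM (0.1% DMSO final). Fixed, immunostained for dysferlin and MHC, and imaged. Read-out: 488 nm intensity in the dysferlin/MHC double-positive area. EC150 is the concentration giving 50% increase over median DMSO wells, from a 4-parameter logistic fit.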

Sus scrofa = organism: Sus scrofa; experiment: Competitive inhibition of porcine tubulin alpha/beta at 10 to 100 uM preincubated 30 mins followed by addition of N-(2-(3-(But-3-yn-1-yl)-3H-diazirin-3-yl)ethyl)-5-(2-(phenoxymethyl)-3H-imidazo[4,5-b]pyridin-6-yl)thiophene-3-carboxamide and measured after 15 mins by SDS-PAGE based fluorescence assay
Method in brief: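 Porcine brain tubulin at 25 µg/mL in HEPES isotonic buffer (pH 7.4) pre-incubated 30 min at room temperature with DMSO or compound (1–10 mM DMSO stocks). […] Labeled tubulin was tagged with TAMRA-azide by click reaction, run on SDS-PAGE and scanned for fluorescence, with Coomassie staining for total tubulin.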

[2] = Aqueous solubility in pH 6.8 by HPLC analysis; format: physicochemical; conditions: buffer
Method in brief: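 Compound added from DMSO solution to aqueous buffer at pH 6.8 and incubated. Precipitate removed by filtration. Dissolved compound in the filtrate quantified by plate reader or HPLC.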

Homo sapiens = organism: Homo sapiens; experiment: as §1; format: functional; method in brief: as §2
[3] = Permeability of compound in pH 7.4 in PRISMA HT buffer at 10 umol/L incubated for 3 hrs by LC/MS/MS based PAMPA assay; format: ADME; conditions: read-out: permeability
Method in brief: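 PAMPA: donor wells held PRISMA HT buffer (pH 7.4) with 10 µmol/L compound, and the acceptor filter was coated with GIT-0 lipid over sink buffer. Incubated 3 h at room temperature, then compound in donor and acceptor wells measured by LC/MS/MS.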

HepG2 = experiment: Cytotoxicity against human HepG2 cells assessed as reduction in cell viability after 24 hrs by Cell Titer Glo assay; format: cell-based; conditions: HepG2, 24 h
Method in brief: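 HepG2 cells in DMEM high glucose with 10% FBS were seeded at 5000 cells/well and grown ~24 h. Compounds were then added for 24 h at 37 °C/5% CO2, and viability read by CellTiter-Glo luminescence. Controls were DMSO wells and medium-only wells. IC50 was taken from a sigmoidal fit of % inhibition.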

| Compound | EC150 [1] [µM] | also measured |
| --- | --- | --- |
| Fc1ccc(CCc2nc3cc(-c4cccs4)ccc3[nH]2)cc1 | >10 |  |
| Fc1ccc(OCc2nc3cc(-c4cccs4)cnc3[nH]2)cc1 | 0.067 |  |
| Fc1ccc(CCc2nc3cc(-c4cccs4)cnc3[nH]2)cc1 | 0.15 |  |
| c1ccc(Cc2nc3cc(-c4ccco4)cnc3[nH]2)cc1 | >10 |  |
| CC[C@]1(O)C[C@@H]2CN(CCc3c([nH]c4ccccc34)[C@@](C(=O)OC)(c3cc4c(cc3OC)N(C)[C@H]3[C@@](O)(C(=O)OC)[C@H](OC(C)=O)[C@]5(CC)C=CCN6CC[C@]43[C@@H]65)C2)C1 [VINBLASTINE] | 0.074 | inhibition (Sus scrofa): inactive |
| COc1ccc(CCc2nc3cc(-c4ccco4)cnc3[nH]2)cc1 | >10 |  |
| FC(F)(F)c1ccc(CCc2nc3cc(-c4ccco4)cnc3[nH]2)cc1 | >10 |  |
| c1ccc(OCc2nc3cc(-c4cccs4)cnc3[nH]2)cc1 | 0.039 | inhibition (Sus scrofa): Active |
| COC(=O)Nc1nc2cc(C(=O)c3cccs3)ccc2[nH]1 [NOCODAZOLE] | 1 | inhibition (Sus scrofa): Active |
| COc1cc2c(c(OC)c1OC)-c1ccc(OC)c(=O)cc1[C@@H](NC(C)=O)CC2 |  | inhibition (Sus scrofa): Active |
| Fc1ccc(CCc2nc3cc(-c4ccco4)cnc3[nH]2)cc1 | 1 |  |
| CC(=O)O[C@H]1C(=O)[C@@]2(C)[C@H]([C@H](OC(=O)c3ccccc3)[C@]3(O)C[C@H](OC(=O)[C@H](O)[C@@H](NC(=O)c4ccccc4)c4ccccc4)C(C)=C1C3(C)C)[C@]1(OC(C)=O)CO[C@@H]1C[C@@H]2O |  | inhibition (Sus scrofa): inactive |
| Cc1c(-c2cccs2)cnc2[nH]c(CCc3ccc(F)cc3)nc12 | 0.37 |  |
| CC(C)c1ccsc1-c1cnc2[nH]c(COc3ccccc3)nc2c1 | 0.012 |  |
| CNC(=O)c1csc(-c2cnc3[nH]c(COc4ccccc4)nc3c2)c1 | 0.11 |  |
| c1ccc(CCc2nc3cc(-c4ccco4)cnc3[nH]2)cc1 | 5.9 | solubility [2]: 6.4 µg/mL (≈ 22.1 µM); Activity (Homo sapiens): Dose-dependent effect; Papp at 3 h, 10 µM [3]: 332 nm/s; IC50 (HepG2): > 100 µM |

| Compound | EC150 [1] [µM] | also measured |
| --- | --- | --- |
| Fc1ccc(CCc2nc3ncc(-c4cccs4)cc3o2)cc1 | >10 |  |
| N#Cc1ccc(CCc2nc3cc(-c4ccco4)cnc3[nH]2)cc1 | >10 |  |
| Cc1csc(-c2cnc3[nH]c(CCc4ccc(F)cc4)nc3c2)c1 | 1.9 |  |
| CNC(=O)c1ccsc1-c1cnc2[nH]c(COc3ccccc3)nc2c1 | >10 |  |
| Fc1ccc(CCc2nc3cc(-c4ccccc4)cnc3[nH]2)cc1 | 1.3 |  |
| Cc1nc2[nH]c(CCc3ccc(F)cc3)nc2cc1-c1cccs1 | >10 |  |
| Clc1ccc(CCc2nc3cc(-c4ccco4)cnc3[nH]2)cc1 | 4.3 |  |
| Cc1ccsc1-c1cnc2[nH]c(CCc3ccc(F)cc3)nc2c1 | 0.11 |  |
| COCCOCCNC(=O)c1csc(-c2cnc3[nH]c(COc4ccccc4)nc3c2)c1 | 0.4 |  |
| Fc1ccc(CCc2nc3cc(-c4cccs4)cnc3o2)cc1 | >10 |  |
| Cc1ccc(CCc2nc3cc(-c4ccco4)cnc3[nH]2)cc1 | >10 |  |
| c1ccc(-c2nc3cc(-c4ccco4)cnc3[nH]2)cc1 | >10 |  |
| Clc1ccccc1CCc1nc2cc(-c3ccco3)cnc2[nH]1 | >10 |  |
| Clc1cccc(CCc2nc3cc(-c4ccco4)cnc3[nH]2)c1 | >10 |  |
| Cc1ccc(-c2cnc3[nH]c(CCc4ccc(F)cc4)nc3c2)s1 | 6.3 |  |
| C#CCCC1(CCNC(=O)c2csc(-c3cnc4[nH]c(COc5ccccc5)nc4c3)c2)N=N1 | 0.37 |  |
